According to ChEMBL document CHEMBL1132234, “Simplified pepstatins: synthesis and evaluation of N-terminally modified analogues” (J Med Chem, 1999):

Key:
[1] = (§1) The compound was tested for inhibitory effect towards the pepsin hydrolysis of Horseradish peroxidase; parameters: species or system plant
Summary of the method: (§2)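 Pepsin (10 µg ≙ 35 units, freshly prepared) was mixed with DMSO serial dilutions of inhibitor (1.00 mg/mL solution, 1:10 then 1:2 steps), with horseradish peroxidase as protein substrate. Mixtures were serially diluted 1:2 in 0.05 N HCl, and residual peroxidase was read with o-phenylenediamine/H₂O₂ in 0.2 M phosphate pH 6.5 (15 min, room temperature, OD 492 nm). Pepstatin A served as reference. IC50 was determined.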

[2] = molecular target: Pepsin A (Sus scrofa, UniProt P00791); experiment: as §1; parameters: species or system plant; summary of the method: as §2
Pepsin A, sequence (P00791 whole entry): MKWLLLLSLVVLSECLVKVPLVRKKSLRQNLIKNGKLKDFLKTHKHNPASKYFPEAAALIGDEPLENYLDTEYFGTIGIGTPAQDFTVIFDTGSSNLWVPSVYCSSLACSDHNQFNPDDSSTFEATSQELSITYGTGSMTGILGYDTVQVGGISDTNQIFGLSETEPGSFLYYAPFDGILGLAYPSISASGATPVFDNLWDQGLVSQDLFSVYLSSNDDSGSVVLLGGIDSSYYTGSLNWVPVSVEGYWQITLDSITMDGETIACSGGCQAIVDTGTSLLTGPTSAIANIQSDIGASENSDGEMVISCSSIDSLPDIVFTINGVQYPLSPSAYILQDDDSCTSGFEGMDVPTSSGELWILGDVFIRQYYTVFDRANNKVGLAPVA

Row | Structure (SMILES) | IC50 [1] | IC50 [2]
1 | CC(C)CC(=O)N[C@H](C(=O)N[C@H](C(=O)N[C@@H](CC(C)C)[C@@H](O)CC(=O)N[C@@H](C)C(=O)N[C@@H](CC(C)C)[C@@H](O)CC(=O)O)C(C)C)C(C)C [PEPSTATIN] | 31 nM | –
2 | CCCCCCC(O)[C@H](CC(C)C)NC(=O)[C@@H](NC(=O)[C@@H](NC(=O)OCc1ccccc1)C(C)C)C(C)C (stereo not given in full) | – | 690 nM
3 | CCCCCCC(O)[C@H](CC(C)C)NC(=O)[C@@H](NC(=O)[C@@H](NC(=O)OC(C)(C)C)C(C)C)C(C)C (stereo not given in full) | – | 210 nM
4 | CCCCCCC(O)[C@H](CC(C)C)NC(=O)[C@@H](NC(=O)[C@@H](NC(=O)C1CC1)C(C)C)C(C)C (stereo not given in full) | 4500 nM | –
5 | CCCCCCC(O)[C@H](CC(C)C)NC(=O)[C@@H](NC(=O)[C@@H](NC(=O)CC)C(C)C)C(C)C (stereo not given in full) | – | 3200 nM
6 | CCCCCCC(O)[C@H](CC(C)C)NC(=O)[C@@H](NC(=O)[C@@H](NC(=O)CC(C)C)C(C)C)C(C)C (stereo not given in full) | – | 920 nM
7 | CCCCCCC(O)[C@H](CC(C)C)NC(=O)[C@@H](NC(=O)[C@@H](NC(=O)C(C)C)C(C)C)C(C)C (stereo not given in full) | – | 3600 nM
8 | CCCCCCC(O)[C@H](CC(C)C)NC(=O)[C@@H](NC(=O)[C@@H](NC(=O)CC(C)(C)C)C(C)C)C(C)C (stereo not given in full) | – | 1100 nM
9 | CCCCCCC(O)[C@H](CC(C)C)NC(=O)[C@@H](NC(=O)[C@@H](NC(=O)CCc1ccccc1)C(C)C)C(C)C (stereo not given in full) | – | 730 nM
10 | CCCCCCC(O)[C@H](CC(C)C)NC(=O)[C@@H](NC(=O)[C@@H](NC(=O)OC(C)C)C(C)C)C(C)C (stereo not given in full) | – | 1200 nM
